From ChEMBL document CHEMBL4513216, “Probing the Open Global Health Chemical Diversity Library for Multistage-Active Starting Points for Next-Generation Antimalarials” (ACS Infect Dis, 2020) come the findings set out here.

A short description of this series: Toxicity liver stage against HepG2, at 10uM. Format: cell-based. On the set-up: test concentration 10 uM, cell line HepG2-A16-CD81EGFP. As to conditions: human, HepG2-A16-CD81EGFP cells; read-out: INHIBITION
An outline of the steps: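 Uninfected HepG2-A16-CD81EGFP cells, 3 × 10^3 per well, 1536-well, plated on prespotted compound at 10 μM final, parasite-free screening media added to match infected plates; puromycin 10 μM positive, DMSO 0.5% negative; run in parallel with 48 h PbLuc assay at 37 °C, 5% CO2; viability by CellTiter-Glo luminescence, normalized to controls.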
`Cc1cc(NC(=O)CN2CCCC2c2c(C)nn(C)c2Cl)on1` (configuration not stated): the cytotoxicity at 10 µM is -0.945%. With `CNC(=O)C1(CCCc2ccncc2)CCN1` (configuration not stated), the cytotoxicity at 10 µM is -9.08%. The same measure for `CCc1ccc(CN(CCN(C)C)Cc2ccc(C)s2)nc1`: -43%. Next, `COCC(=O)N1CCO[C@H]2[C@H](OCc3cccnc3)CC[C@@H]21`: -2.01%; `O=C1CCC(=O)N1c1nn(Cc2c(F)cccc2Cl)cc1Cl`: -11.3%; `CCOC1Sc2nnc(C)n2N=C1c1ccc(Cl)cc1` (configuration not stated): 11.3%. Next, `COc1ccc(OCc2nc(C(=O)N3C[C@H](O)[C@@H](N(C)C)C3)co2)cc1`: -1.74%. `c1cc(CN2CCC(CCn3cccn3)CC2)cc(Cn2cccn2)c1`: the cytotoxicity at 10 µM is -1.58%. As for `CC(=O)N1CCC2(C1)C(=O)N(CC1CC1)c1ccccc12` (configuration not stated), the cytotoxicity at 10 µM came to 2.26%. The same measure for `CCn1cc(CNC(=O)c2nn(CC)cc2Br)cn1`: 47.1%; for `O=C(CN1CCOC(CNc2cccnn2)C1)N1CCCCC1` (configuration not stated): 5.18%.

Consider `CCn1nc(C)c(CNC(=O)c2cn(CCC3CCCCN3)nn2)c1C` (configuration not stated), for which the cytotoxicity at 10 µM was -1.96%. As for `CC(CO)NC(=O)Nc1ccc(CC#N)cc1` (configuration not stated), the cytotoxicity at 10 µM was -3.39%. For `CNC(=O)c1ccnc(CC2COc3c(cccc3OC)C2)c1` (configuration not stated), the cytotoxicity at 10 µM came out at 3.77%. Turning to `Cn1cc(C(=O)NCc2ccc(OC3CCCCC3)nc2)ccc1=O`, the cytotoxicity at 10 µM was 28.8%. The same measure for `CCC(O)CNC(=O)c1cc(COc2ccc(OC)cc2Cl)[nH]n1` (configuration not stated): -8.09%; for `O=C(Cn1cccn1)NCC(c1cccs1)N1CCCC1` (configuration not stated): 11.9%; for `O=C1CN(CC2CC2)Cc2nc(NCCc3ccccn3)sc21`: -12.3%. Next, `CCOc1ccc(NC(=O)NCC(C)(O)c2cccs2)cc1` (configuration not stated): -0.579%; `CC(C)NC(=O)NCC1(COc2cnccn2)C[C@@H](O)[C@@H](O)C1` (some centres not stated): -9.85%; `Cn1ncnc1NCc1ccc(Cl)cc1`: -4.43%. Next, `Cc1nn(C)c(C)c1-c1ccnc(N2CCCN(CC(C)C)CC2)n1`: 5.78%. Take `CC(C)NC(=O)C1CCN(Cn2ccc(-c3ccc(F)cc3)n2)CC1`: the cytotoxicity at 10 µM worked out at 7.07%. The same measure for `Cc1c(C(=O)NCC(C)C)nnn1-c1cccc2c1CCN(CCO)C2`: 8.09%. Next, `COCCN(Cc1ccc(C)cc1)Cc1nccn1C`: -63.3%; `CC1CN(C(=O)NCc2cccc(C#N)c2)CCN1CC(F)(F)F` (configuration not stated): -6.68%. Next, `Cc1cccc(-c2ccc(C(=O)NCC(C)(C)C(N)=O)c(=O)[nH]2)c1`: -10.5%; `CC(C)OCCN1CCN(c2ccc(CN(C)C)cn2)CC1`: -5.89%; `N#Cc1ccccc1N1CCN(C(=O)NCCN2CCOCC2)CC1`: 1.08%.

Take `COCC(=O)N1CCC(c2cccc(Cc3ccc(F)cc3)n2)CC1`: the cytotoxicity at 10 µM was determined as 10.3%. Take `O=C(Nc1ccc(-n2cccn2)cc1)N1C[C@H](O)[C@@H](N2CCOCC2)C1`: the cytotoxicity at 10 µM was -45.9%. The same measure for `O=C(NCCc1cccs1)[C@H]1CO[C@H]2CCNC[C@H]2C1`: 2.11%; for `Cc1nc2c(Nc3cccc(C#N)c3)nc(N)nc2n1C`: -1.87%; for `Cc1csc2c(C3CCN(CCCOc4ccccc4)CC3)nc(C)n12`: 1.63%. As for `COc1ncccc1CN1Cc2nccn2CC(Cn2cccn2)C1` (configuration not stated), the cytotoxicity at 10 µM was -106%. The same measure for `O=C(O)Cn1nc(-c2ccccc2F)ccc1=O`: 2.87%. As for `COCC(C)(C#N)NC(=O)COc1ccccc1` (configuration not stated), the cytotoxicity at 10 µM amounted to 7.51%. The same measure for `CN1C(=O)C2(CCN(c3nccc4occc34)CC2)c2ccccc21`: 1.16%; for `CCC(C)(CC(=O)OC)NC(=O)c1cccc(F)c1F` (configuration not stated): -4.13%; for `Cn1ccnc1-c1cn(CCCc2nnc(N)s2)nn1`: 10%.

For `CC(=O)N1CCOCC2(CCCNC2)C1` (configuration not stated), the cytotoxicity at 10 µM came out at 0.081%. Next, `COC1CN(C(=O)OCC(C)C)CCC(=O)N(C)c2ccccc21` (configuration not stated): -0.321%; `COCC(=O)NCCn1nc(-c2cc(C)oc2C)ccc1=O`: -1.74%. On to `O=C(O)Cc1cccc(-n2ccnc2-c2ccc(F)c(Cl)c2)c1`, for which the cytotoxicity at 10 µM turned out to be 2.17%. For the compound `Cn1cc(CC2CCN(C(=O)NCc3cn4ccsc4n3)C2)cn1` (configuration not stated), the cytotoxicity at 10 µM is -5.57%. Take `COC(=O)c1ccc(N2CCN(C(=O)C3CC3)C(C)C2)cc1` (configuration not stated): the cytotoxicity at 10 µM was -1.07%.

`CN(C)CCNC(=O)c1ccc(S(=O)(=O)N[C@@H]2CCNC2)cc1`: the cytotoxicity at 10 µM is -49.2%. Next, `CC(C)CC(=O)N1CCN(C(=O)NC(C)C)CC2(CC(=O)N(C)C2)C1` (configuration not stated): 3.25%. Regarding `CC(Nc1ccc(CC(=O)N(C)C)cc1)C(=O)N(C)CCC#N` (configuration not stated), the cytotoxicity at 10 µM worked out at 1.42%. The same measure for `Cc1ccccc1[C@@H]1CN(Cc2ccc(C(F)(F)F)nc2)C[C@H]1C(=O)O`: 5.33%; for `O=C(NCc1nnc2n1CCC2)N1CCC2(CCCCC2)CC1`: 11%. The same measure for `O=C1CCC2(CCN(Cc3ccsc3)CC2)N1Cc1ccccc1`: 0.552%; for `COCCn1ccnc1C1CCCN(C(=O)CSCC2CC2)C1` (configuration not stated): -14.6%; for `O=C(CCc1cc(Cl)no1)N1CCCCC1CCn1ccnc1` (configuration not stated): -1.83%. The same measure for `Cc1cc(NC(=O)c2ccc(Br)cc2F)n(C)n1`: 3.42%; for `CCN1C[C@@H]2C[C@H](C(=O)Nc3ccccc3)[C@H](C1)O2`: -76.4%; for `O=C(CCc1ccco1)NS(=O)(=O)Cc1ccon1`: 9.99%. For the compound `O=C1N(CCCc2ccccc2)CCCC1(O)CNCC1CCCCC1` (configuration not stated), the cytotoxicity at 10 µM was -0.106%. The same measure for `CCN(CC)CCCNc1nccc(-c2cn(C)nc2C)n1`: -2.92%; for `O=C1COc2ccc(C(=O)NS(=O)(=O)c3ccc(F)cc3F)cc2N1`: -4.72%; for `O=C1CCC2(CCCN(C(=O)Cc3ccccc3)C2)N1` (configuration not stated): 8.18%. The same measure for `O=C(c1cc2c([nH]c1=O)CCC2)N1CCCC1c1ccc(F)cc1` (configuration not stated): -6.14%; for `CCN(c1ccc(C(=O)N2CCCC(C)C2)cc1)S(=O)(=O)CC` (configuration not stated): -8.6%; for `O=C(Nc1ccc(F)c(-n2cccc2)c1)NC1(CCO)CCOCC1`: 8.67%. The same measure for `Cc1ccnc(CC(C)N(C)c2cc(C3CCNCC3)nc(C)n2)c1` (configuration not stated): -46.2%. Take `O=C(c1cc(Cl)cc2cccnc12)N1CCN(CCO)CC1`: the cytotoxicity at 10 µM is -2.07%. The same measure for `CN(C)c1ccc(NC(=O)NCc2ccc(Cl)s2)cn1`: 6.43%; for `CC(C)(C)OCCN1CCCC1c1nc(Cc2ccc(F)cc2)no1` (configuration not stated): -7.1%; for `O=C(CCCOc1ccc(F)cc1)N1CCCC(n2cccn2)C1` (configuration not stated): 4.23%.

Take `CCNc1ncc(C(=O)NCCc2csc(CSC)n2)cn1`: the cytotoxicity at 10 µM was -5.63%.

As to `Cc1ccc(CN(C)C(=O)NCC(C)(C)CCS(C)(=O)=O)s1`, the cytotoxicity at 10 µM was 6.24%. The same measure for `COc1cc2c(cc1-c1nc3c(cnn3C(C)C(C)C)[nH]1)OCO2` (configuration not stated): 8.61%; for `NC(=O)N1CC[C@@H]2O[C@@H](COCC(=O)N3CCCC3)CC[C@@H]21`: -0.356%; for `CC(C)[C@H]1COC(=O)N1CC(=O)N(C)CCCn1cccn1`: -157%. The same measure for `CC(=O)N1CCc2c(nc(-c3ccccn3)nc2N(C)CC(O)CO)C1` (configuration not stated): -12.2%. Next, `O=C(c1sccc1Cl)N1CCC(Cn2cc(CO)nn2)CC1`: -7.12%; `Cc1cccc(CN2C[C@@H]3OCCN(c4cnccn4)[C@@H]3C2)n1`: 5.25%. `Cc1nnc(C(C)NCC2(c3ccc(F)cc3)CCCCC2)o1` (configuration not stated): the cytotoxicity at 10 µM came to 2.39%.

Turning to `Nc1cc(N2CCCC(CO)(Cc3ccccc3F)C2)nc(N)n1` (configuration not stated), the cytotoxicity at 10 µM turned out to be 12.8%. Regarding `O=C1CN(CCS(=O)(=O)c2ccc(Cl)cc2)CCN1`, the cytotoxicity at 10 µM is -9.2%. The same measure for `COCCN1CCN(c2cc(OC)ncn2)Cc2ccc(C)nc21`: -99.2%; for `Cc1cccc(CN2C(=O)CO[C@@H]3CN(C4CCOCC4)C[C@H]32)c1`: -146%. Regarding `O=C1NCCCc2[nH]c(-c3nc(C4CCCCC4)no3)nc21`, the cytotoxicity at 10 µM is -0.627%. The same measure for `Cc1nccnc1CN1CCC2(CCCN(C3CCOCC3)C2=O)C1` (configuration not stated): -5.44%; for `COCCC(C)NC(=O)Nc1ccc(N2CCOC2=O)c(OC)c1` (configuration not stated): 6.48%.

Take `Cc1nn(C)c(C)c1C1CCCN1C(=O)CCc1cscn1` (configuration not stated): the cytotoxicity at 10 µM was -3.66%. The same measure for `CC(C)C1CN(C(=O)c2nccnc2N)CCS1` (configuration not stated): -8.54%; for `Cc1ccnc(N2C[C@H]3CC[C@@H](C2)N(CC2CCC2)C3=O)n1`: 11.4%. The same measure for `CCOC(=O)CN1CCC2(CCCN(CCOc3ccccc3)C2)C1` (configuration not stated): -2.63%; for `CSCC(=O)N(C)Cc1cnn(-c2ccc(F)cc2)c1`: -13.4%; for `CCOc1ccccc1C(CC(=O)Nc1ccc(C)cn1)NC(C)=O` (configuration not stated): -10.7%. Take `Cc1cc(NC(=O)CNCc2csc(-c3cnccn3)n2)ccc1Cl`: the cytotoxicity at 10 µM was -3.52%. The same measure for `O=C(C1CC1)N1CCc2nc(C3CCN(C(=O)C4CC4)C3)nc(O)c2C1` (configuration not stated): -20.9%; for `CCOc1ccc(CC(CNC(=O)c2sccc2C)C(N)=O)cc1` (configuration not stated): -4.18%; for `CC(SCC(=O)NC(N)=O)c1ccccc1F` (configuration not stated): 2.96%. Turning to `CC[C@@H]1N(Cc2ccc(C)s2)CCC[C@]12CCC(=O)N2C`, the cytotoxicity at 10 µM worked out at 4.94%. Turning to `COCC(=O)NCc1cc(=O)n2c(n1)CN(Cc1ccco1)CCC2`, the cytotoxicity at 10 µM is -89.3%.
